Data published in ChEMBL document CHEMBL1140904, “Synthesis and analysis of novel glycerolipids for the treatment of metabolic syndrome” (J Med Chem, 2009).

What was measured:
[1] = test system: Rattus norvegicus; test: Effect on fatty acid composition in Wistar rat assessed as change in plasma 18;2, n-6 level at dose equivalent to 250 umol of tetradecylthioacetic acid, po after 6 days; type: functional
[2] = test system: Rattus norvegicus; test: Effect on fatty acid composition in Wistar rat assessed as change in plasma PUFA level at dose equivalent to 85 umol of tetradecylthioacetic acid, po after 6 days; type: functional
[3] = test system: Rattus norvegicus; test: Effect on fatty acid composition in Wistar rat assessed as change in plasma saturated fatty acid level at dose equivalent to 85 umol of tetradecylthioacetic acid, po after 6 days; type: functional
[4] = test system: Rattus norvegicus; test: Induction of PPAR-alpha-regulated HMG-CoA synthase activity in po dosed Wistar rat after 6 days; type: functional, organism-based
In short: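 Wistar rats were gavaged daily for 6 days at 85 or 250 µmol TTA-equivalent in 0.5% CMC, with palmitic acid controls. HMG-CoA synthase activity was assayed in the liver postnuclear fraction by the Clinkenbeard method. Mean ± SD, 5 rats/group.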

[5] = test system: Rattus norvegicus; test: Plasma concentration in Wistar rat assessed as tetradecylthioacetic acid at dose equivalent to 250 umol of tetradecylthioacetic acid, po after 6 days; type: ADME, organism-based; conditions: in vivo, 144 h
[6] = test system: Rattus norvegicus; test: Effect on fatty acid composition in Wistar rat assessed as change in plasma MUFA level at dose equivalent to 85 umol of tetradecylthioacetic acid, po after 6 days; type: functional
[7] = test system: Rattus norvegicus; test: Effect on fatty acid composition in Wistar rat assessed as change in liver LCPUFA, n-6 level at dose equivalent to 85 umol of tetradecylthioacetic acid, po after 6 days; type: functional
In short: (§1)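 Male Wistar rats were gavaged once daily for 6 days with compound in 0.5% CMC at 85 or 250 µmol TTA-equivalent per animal. Controls received palmitic acid. Liver was homogenized in 0.25 M sucrose/10 mM HEPES pH 7.4/1 mM EDTA at 0-4 °C. Lipids were extracted with chloroform:methanol 2:1 and spiked with 21:0 internal standard. Fatty acids were BF3-methanol transesterified and quantified as wt%. Values are mean ± SD, n=5.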

[8] = test system: Rattus norvegicus; test: Effect on fatty acid composition in Wistar rat assessed as change in liver 18;2, n-6 level at dose equivalent to 85 umol of tetradecylthioacetic acid, po after 6 days; type: functional; in short: as §1
[9] = test system: Rattus norvegicus; test: Effect on fatty acid composition in Wistar rat assessed as change in liver MUFA level at dose equivalent to 85 umol of tetradecylthioacetic acid, po after 6 days; type: functional; in short: as §1
[10] = test system: Rattus norvegicus; test: Effect on fatty acid composition in Wistar rat assessed as change in liver PUFA level at dose equivalent to 250 umol of tetradecylthioacetic acid, po after 6 days; type: functional; in short: as §1
[11] = test system: Rattus norvegicus; test: Effect on fatty acid composition in Wistar rat assessed as change in liver LCn-6/18:2 level at dose equivalent to 250 umol of tetradecylthioacetic acid, po after 6 days; type: functional; in short: as §1
[12] = test system: Rattus norvegicus; test: Effect on fatty acid composition in Wistar rat assessed as change in plasma PUFA level at dose equivalent to 250 umol of tetradecylthioacetic acid, po after 6 days; type: functional
[13] = test system: Rattus norvegicus; test: Effect on fatty acid composition in Wistar rat assessed as change in plasma saturated fatty acid level at dose equivalent to 250 umol of tetradecylthioacetic acid, po after 6 days; type: functional
[14] = test system: Rattus norvegicus; test: Decrease in plasma triacylglycerol level in po dosed Wistar rat after 6 days; type: functional, organism-based
In short: (§2)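 Male Wistar rats (170-210 g), housed in pairs with chow and water, were gavaged once daily for 6 days with test lipid in 0.5% (w/v) carboxymethylcellulose at 85 or 250 µmol TTA-equivalent per animal. Controls received palmitic acid in CMC. Plasma triacylglycerol and cholesterol were measured with an enzymatic kit, and liver levels were also determined. Values are mean ± SD, n=5 rats.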

[15] = test system: Rattus norvegicus; test: Plasma concentration in Wistar rat assessed as tetradecylthioacetic acid at dose equivalent to 85 umol of tetradecylthioacetic acid, po after 6 days; type: ADME, organism-based; conditions: in vivo, 144 h
[16] = test system: Rattus norvegicus; test: Effect on fatty acid composition in Wistar rat assessed as change in liver saturated fatty acid level at dose equivalent to 85 umol of tetradecylthioacetic acid, po after 6 days; type: functional; in short: as §1
[17] = test system: Rattus norvegicus; test: Induction of PPAR-alpha-regulated fatty acyl-CoA oxidase activity in po dosed Wistar rat after 6 days; type: functional, organism-based
In short: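 Rats were dosed by gastric intubation for 6 days at 85 or 250 µmol TTA-equivalent in 0.5% CMC, with palmitic acid controls. Fatty acyl-CoA oxidase was measured in the liver postnuclear fraction by a coupled assay, following H2O2 production as the rise in dichlorofluorescein absorbance with palmitoyl-CoA. Mean ± SD, n=5.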

[18] = test system: Rattus norvegicus; test: Effect on fatty acid composition in Wistar rat assessed as change in liver MUFA level at dose equivalent to 250 umol of tetradecylthioacetic acid, po after 6 days; type: functional; in short: as §1
[19] = test system: Rattus norvegicus; test: Effect on fatty acid composition in Wistar rat assessed as change in plasma LCPUFA, n-6 level at dose equivalent to 250 umol of tetradecylthioacetic acid, po after 6 days; type: functional
[20] = test system: Rattus norvegicus; test: Effect on fatty acid composition in Wistar rat assessed as change in liver 18;2, n-6 level at dose equivalent to 250 umol of tetradecylthioacetic acid, po after 6 days; type: functional; in short: as §1
[21] = test system: Rattus norvegicus; test: Effect on fatty acid composition in Wistar rat assessed as change in plasma LCPUFA, n-6 level at dose equivalent to 85 umol of tetradecylthioacetic acid, po after 6 days; type: functional
[22] = test system: Rattus norvegicus; test: Induction of PPAR-alpha-regulated CPT2 activity in po dosed Wistar rat after 6 days; type: functional, organism-based
In short: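 Wistar rats were dosed orally for 6 days (85 or 250 µmol TTA-equivalent in 0.5% CMC; palmitic acid controls). CPT-II activity was measured in the liver mitochondrial fraction, prepared from sucrose/HEPES pH 7.4/EDTA homogenate at 0-4 °C. Means ± SD from 5 rats per group.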

[23] = test system: Rattus norvegicus; test: Effect on fatty acid composition in Wistar rat assessed as change in liver LCn-6/18:2 level at dose equivalent to 85 umol of tetradecylthioacetic acid, po after 6 days; type: functional; in short: as §1
[24] = test system: Rattus norvegicus; test: Effect on fatty acid composition in Wistar rat assessed as change in liver saturated fatty acid level at dose equivalent to 250 umol of tetradecylthioacetic acid, po after 6 days; type: functional; in short: as §1
[25] = test system: Rattus norvegicus; test: Effect on fatty acid composition in Wistar rat assessed as change in plasma LCn-6/18:2 level at dose equivalent to 85 umol of tetradecylthioacetic acid, po after 6 days; type: functional
[26] = test system: Rattus norvegicus; test: Effect on fatty acid composition in Wistar rat assessed as change in plasma 18;2, n-6 level at dose equivalent to 85 umol of tetradecylthioacetic acid, po after 6 days; type: functional
[27] = test system: Rattus norvegicus; test: Effect on fatty acid composition in Wistar rat assessed as change in liver PUFA level at dose equivalent to 85 umol of tetradecylthioacetic acid, po after 6 days; type: functional; in short: as §1
[28] = test system: Liver; test: Drug concentration in Wistar rat liver assessed as tetradecylthioacetic acid at dose equivalent to 85 umol of tetradecylthioacetic acid, po after 6 days; type: ADME, organism-based; conditions: in vivo, 144 h; in short: as §1
[29] = test system: Rattus norvegicus; test: Effect on fatty acid composition in Wistar rat assessed as change in plasma MUFA level at dose equivalent to 250 umol of tetradecylthioacetic acid, po after 6 days; type: functional
[30] = test system: Rattus norvegicus; test: Increase in [1-14C]palmitoyl-CoA oxidation in po dosed Wistar rat liver homogenate after 6 days; type: functional, organism-based
In short: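 Rats were dosed by gastric intubation for 6 days with 85 or 250 µmol TTA-equivalent in 0.5% CMC, with palmitic acid controls. Liver was homogenized in 0.25 M sucrose, 10 mM HEPES pH 7.4, 1 mM EDTA at 0-4 °C. Palmitoyl-CoA oxidation was read as acid-soluble products from [1-14C]-palmitoyl-CoA in the postnuclear fraction. Mean ± SD, n=5.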

[31] = test system: Rattus norvegicus; test: Effect on fatty acid composition in Wistar rat assessed as change in liver LCPUFA, n-6 level at dose equivalent to 250 umol of tetradecylthioacetic acid, po after 6 days; type: functional; in short: as §1
[32] = test system: Rattus norvegicus; test: Decrease in plasma cholesterol level in po dosed Wistar rat after 6 days; type: functional, organism-based; in short: as §2
[33] = test system: Rattus norvegicus; test: Effect on fatty acid composition in Wistar rat assessed as change in plasma LCn-6/18:2 level at dose equivalent to 250 umol of tetradecylthioacetic acid, po after 6 days; type: functional

CCCCCCCCCCCCCCSCC(=O)OCC(COC(=O)CSCCCCCCCCCCCCCC)OC(=O)CSCCCCCCCCCCCCCC [TRITETRADECYLTHIOACETYL GLYCEROL]
Activity [1]: 18.25% | Activity [2]: 2.35% | Activity [3]: 36.21% | Activity [4]: Dose-dependent effect | Drug uptake [5]: 1.49% | Activity [6]: 21.8% | Activity [7]: 25.81% | Activity [8]: 11.28% | Activity [9]: 17.27% | Activity [10]: 4.97% | Activity [11]: 2.7% | Activity [12]: 2.29% | Activity [13]: 34.67% | Activity [14]: Dose-dependent effect | Drug uptake [15]: 0.51% | Activity [16]: 39.82% | Activity [17]: Dose-dependent effect | Activity [18]: 15.91% | Activity [19]: 22.24% | Activity [20]: 10.7% | Activity [21]: 19.08% | Activity [22]: Dose-dependent effect | Activity [23]: 2.3% | Activity [24]: 38.98% | Activity [25]: 0.98% | Activity [26]: 19.73% | Activity [27]: 5.18% | Drug uptake [28]: 0.69% | Drug uptake ([28]; in the assay text read “equivalent to 250 umol” for “equivalent to 85 umol”): 2.04% | Activity [29]: 21.63% | Activity [30]: Dose-dependent effect | Activity [31]: 28.73% | Activity [32]: Dose-dependent effect | Activity [33]: 1.22%
